According to ChEMBL document CHEMBL3286182, “4-aminoquinolone piperidine amides: noncovalent inhibitors of DprE1 with long residence time and potent antimycobacterial activity” (J Med Chem, 2014):
≈ marks a conversion by molar mass, not a printed value. Calls of active or inactive are those of the source. The rule behind the calls is not given here.

Tests used:
[1] = Solubility of the compound in 0.1 M phosphate buffer at pH 7.4 after 24 hrs by UV and MS analysis; format: physicochemical
[2] = Inhibition of Mycobacterium smegmatis recombinant DprE1 using farnesylphosphoryl-beta-D-ribofuranose as substrate assessed as conversion of amplex red to resorufin after 30 mins; parameters: species or system Mycolicibacterium smegmatis
Procedure, shortened: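 Msm DprE1 (thioredoxin-6His fusion of Msm Rv3790) at 75 nM, preincubated 30 min with 10 μM FAD. Buffer: 50 mM glycylglycine pH 8.5, 200 mM potassium glutamate, 0.002% Brij-35, 2% DMSO, 25 °C. Started with 300 μM farnesylphosphoryl-β-D-ribofuranose, 0.01 mg/mL HRP and 50 μM Amplex Red.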

[3] = Elimination half life in Wistar rat at 2 mg/kg, iv; format: ADME, organism-based; parameters: dose 2 mg/kg, route intravenous; conditions: in vivo, read-out: beta t1/2 (converted)
Procedure, shortened: (§1)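 Male Wistar rats given a single dose, 2 mg/kg intravenously or 10 mg/kg orally. Plasma concentration followed over time, n = 2 per compound. Parameters taken from the plasma curves: C0 (iv), Cmax (oral), AUC0−∞, elimination half-life, plasma clearance, Vss and oral bioavailability.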

[4] = target: Cytochrome P450 2C9 (Homo sapiens, UniProt P11712); assay: Inhibition of CYP2C9 (unknown origin); format: ADME
Procedure, shortened: (§2)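 CYP inhibition IC50 measured on isoforms CYP3A4, CYP2D6, CYP2C9, CYP2C19 and CYP1A2.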

[5] = system: Pseudomonas aeruginosa; assay: Antimicrobial activity against Pseudomonas aeruginosa ARC545 at 100 uM; format: functional, organism-based
Procedure, shortened: (§3)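 Nonmycobacterial panel of Candida albicans, Gram-negative and Gram-positive pathogens.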

[6] = system: Haemophilus influenzae; assay: Antimicrobial activity against Haemophilus influenzae ARC158 at 100 uM; format: functional, organism-based; procedure, shortened: as §3
[7] = system: Mycolicibacterium smegmatis; assay: Antimicrobial activity against Mycobacterium smegmatis ATCC 607 at 100 uM; format: functional, organism-based
[8] = system: Escherichia coli; assay: Antimicrobial activity against Escherichia coli ARC523 at 100 uM; format: functional, organism-based; procedure, shortened: as §3
[9] = Oral bioavailability in Wistar rat at 10 mg/kg; format: ADME, organism-based; conditions: in vivo; procedure, shortened: as §1
[10] = Intrinsic clearance in rat cryopreserved hepatocytes assessed per 10^6 cells at 1 uM up to 120 mins by LC-MS/MS analysis; format: ADME, cell-based, Hepatocyte; conditions: read-out: CLH
[11] = system: Escherichia coli; assay: Antimicrobial activity against Escherichia coli ARC524 at 100 uM; format: functional, organism-based; procedure, shortened: as §3
[12] = target: Cytochrome P450 3A4 (Homo sapiens, UniProt P08684); assay: Inhibition of CYP3A4 (unknown origin); format: ADME; procedure, shortened: as §2
[13] = Clearance in Wistar rat at 2 mg/kg, iv; format: ADME, organism-based; parameters: dose 2 mg/kg, route intravenous; conditions: in vivo; procedure, shortened: as §1
[14] = target: T1, Adenosine receptor A1 (Homo sapiens, UniProt P30542); assay: Inhibition of adenosine A1 receptor (unknown origin)
T1 sequence (P30542 whole entry): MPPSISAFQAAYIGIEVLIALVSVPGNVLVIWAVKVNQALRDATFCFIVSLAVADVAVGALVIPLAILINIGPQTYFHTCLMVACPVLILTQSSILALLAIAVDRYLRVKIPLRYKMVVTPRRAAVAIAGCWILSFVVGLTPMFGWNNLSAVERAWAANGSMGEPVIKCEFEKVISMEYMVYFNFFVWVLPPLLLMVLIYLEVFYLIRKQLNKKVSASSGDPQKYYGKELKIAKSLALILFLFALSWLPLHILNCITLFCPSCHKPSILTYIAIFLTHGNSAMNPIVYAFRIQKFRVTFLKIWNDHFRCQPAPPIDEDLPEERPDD
Procedure, shortened: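 Secondary pharmacology panel of binding, enzyme and functional assays covering 24 molecular targets. Activity recorded as a defined Ki/IC50/EC50.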

[15] = AUC (0 to infinity) in Wistar rat at 10 mg/kg, po; format: ADME, organism-based; parameters: time infinity, dose 10 mg/kg, route oral; conditions: plasma; procedure, shortened: as §1
[16] = target: Cytochrome P450 2C19 (Homo sapiens, UniProt P33261); assay: Inhibition of CYP2C19 (unknown origin); format: ADME; procedure, shortened: as §2
[17] = system: Pseudomonas aeruginosa; assay: Antimicrobial activity against Pseudomonas aeruginosa ARC546 at 100 uM; format: functional, organism-based; procedure, shortened: as §3
[18] = system: Streptococcus pneumoniae; assay: Antimicrobial activity against Streptococcus pneumoniae ARC548 at 100 uM; format: functional, organism-based; procedure, shortened: as §3
[19] = Permeability of the compound from basolateral to apical side in human Caco2 cells; format: ADME, cell-based; conditions: Caco-2, read-out: permeability
[20] = Fraction unbound in human plasma at 20 uM after 18 hrs by equilibrium dialysis method; format: ADME, cell-free
[21] = system: Staphylococcus aureus; assay: Antimicrobial activity against Staphylococcus aureus ARC517 at 100 uM; format: functional, organism-based; procedure, shortened: as §3
[22] = system: Mycobacterium tuberculosis; assay: Antimycobacterial activity against Mycobacterium tuberculosis H37Rv after 5 days by standard microdilution method; format: functional; conditions: 120 h
[23] = Initial plasma concentration in Wistar rat at 2 mg/kg, iv; format: ADME, organism-based; parameters: dose 2 mg/kg, route intravenous; procedure, shortened: as §1
[24] = Elimination half life in Wistar rat at 10 mg/kg, po; format: ADME, organism-based; parameters: dose 10 mg/kg, route oral; conditions: in vivo, read-out: beta t1/2 (converted); procedure, shortened: as §1
[25] = target: Cytochrome P450 2D6 (Homo sapiens, UniProt P10635); assay: Inhibition of CYP2D6 (unknown origin); format: ADME; procedure, shortened: as §2
[26] = Permeability of the compound from apical to basolateral side in human Caco2 cells; format: ADME, cell-based; conditions: Caco-2, read-out: permeability
[27] = target: Voltage-gated inwardly rectifying potassium channel KCNH2 (Homo sapiens, UniProt Q12809); assay: Inhibition of human ERG by medium-throughput electrophysiology
[28] = system: Klebsiella pneumoniae; assay: Antimicrobial activity against Klebsiella pneumoniae ARC1865 at 100 uM; format: functional, organism-based; procedure, shortened: as §3
[29] = Octanol-water partition coefficient, log D of the compound by shake-flask method; format: physicochemical
[30] = Cytotoxicity against human A549 cells after 72 hrs by resazurin based fluorescence assay; format: cell-based; conditions: read-out: MIC
Procedure, shortened: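 Cytotoxicity read as MMIC, the MIC on the A549 cell line.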

[31] = Intrinsic clearance in human liver microsomes at 1 uM up to 30 mins by LC-MS/MS analysis; format: ADME; conditions: read-out: CLH
[32] = AUC (0 to infinity) in Wistar rat at 2 mg/kg, iv; format: ADME, organism-based; parameters: dose 2 mg/kg, route intravenous, time infinity; conditions: plasma; procedure, shortened: as §1
[33] = Cmax in Wistar rat at 10 mg/kg, po; format: ADME, organism-based; parameters: dose 10 mg/kg, route oral; conditions: in vivo; procedure, shortened: as §1
[34] = target: T2, Cytochrome P450 1A2 (Homo sapiens, UniProt P05177); assay: Inhibition of CYP1A2 (unknown origin); format: ADME; procedure, shortened: as §2
T2 sequence (P05177 whole entry): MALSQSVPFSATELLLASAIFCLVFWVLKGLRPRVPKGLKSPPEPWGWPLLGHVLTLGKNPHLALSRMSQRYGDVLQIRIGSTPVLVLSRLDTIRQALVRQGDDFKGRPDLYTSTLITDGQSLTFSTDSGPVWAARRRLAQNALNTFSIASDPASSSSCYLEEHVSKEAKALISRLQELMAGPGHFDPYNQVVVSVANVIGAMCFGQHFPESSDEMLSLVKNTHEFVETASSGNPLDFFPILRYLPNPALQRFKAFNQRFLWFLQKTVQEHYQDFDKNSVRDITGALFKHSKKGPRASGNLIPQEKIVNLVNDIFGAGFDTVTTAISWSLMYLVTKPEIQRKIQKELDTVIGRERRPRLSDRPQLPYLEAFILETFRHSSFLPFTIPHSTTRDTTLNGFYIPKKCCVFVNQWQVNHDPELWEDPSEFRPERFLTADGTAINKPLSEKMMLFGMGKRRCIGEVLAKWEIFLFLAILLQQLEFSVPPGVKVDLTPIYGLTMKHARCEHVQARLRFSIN

[35] = system: Mycolicibacterium smegmatis; assay: Antimicrobial activity against Mycobacterium smegmatis mc2155 at 100 uM; format: functional, organism-based; conditions: str. MC2 155
[36] = system: Candida albicans; assay: Antimicrobial activity against Candida albicans ARC527 at 100 uM; format: functional, organism-based; procedure, shortened: as §3
[37] = Volume of distribution at steady state in Wistar rat at 2 mg/kg, iv; format: ADME, organism-based; parameters: dose 2 mg/kg, route intravenous; conditions: in vivo, read-out: Vdss; procedure, shortened: as §1
[38] = system: Mycobacterium tuberculosis; assay: Antimycobacterial activity against Mycobacterium tuberculosis H37Rv under hypoxic condition after 6 days by resazurin assay; format: functional
[39] = system: Haemophilus influenzae; assay: Antimicrobial activity against Haemophilus influenzae ARC446 at 100 uM; format: functional, organism-based; procedure, shortened: as §3

Chain of Voltage-gated inwardly rectifying potassium channel KCNH2 (Q12809 whole entry): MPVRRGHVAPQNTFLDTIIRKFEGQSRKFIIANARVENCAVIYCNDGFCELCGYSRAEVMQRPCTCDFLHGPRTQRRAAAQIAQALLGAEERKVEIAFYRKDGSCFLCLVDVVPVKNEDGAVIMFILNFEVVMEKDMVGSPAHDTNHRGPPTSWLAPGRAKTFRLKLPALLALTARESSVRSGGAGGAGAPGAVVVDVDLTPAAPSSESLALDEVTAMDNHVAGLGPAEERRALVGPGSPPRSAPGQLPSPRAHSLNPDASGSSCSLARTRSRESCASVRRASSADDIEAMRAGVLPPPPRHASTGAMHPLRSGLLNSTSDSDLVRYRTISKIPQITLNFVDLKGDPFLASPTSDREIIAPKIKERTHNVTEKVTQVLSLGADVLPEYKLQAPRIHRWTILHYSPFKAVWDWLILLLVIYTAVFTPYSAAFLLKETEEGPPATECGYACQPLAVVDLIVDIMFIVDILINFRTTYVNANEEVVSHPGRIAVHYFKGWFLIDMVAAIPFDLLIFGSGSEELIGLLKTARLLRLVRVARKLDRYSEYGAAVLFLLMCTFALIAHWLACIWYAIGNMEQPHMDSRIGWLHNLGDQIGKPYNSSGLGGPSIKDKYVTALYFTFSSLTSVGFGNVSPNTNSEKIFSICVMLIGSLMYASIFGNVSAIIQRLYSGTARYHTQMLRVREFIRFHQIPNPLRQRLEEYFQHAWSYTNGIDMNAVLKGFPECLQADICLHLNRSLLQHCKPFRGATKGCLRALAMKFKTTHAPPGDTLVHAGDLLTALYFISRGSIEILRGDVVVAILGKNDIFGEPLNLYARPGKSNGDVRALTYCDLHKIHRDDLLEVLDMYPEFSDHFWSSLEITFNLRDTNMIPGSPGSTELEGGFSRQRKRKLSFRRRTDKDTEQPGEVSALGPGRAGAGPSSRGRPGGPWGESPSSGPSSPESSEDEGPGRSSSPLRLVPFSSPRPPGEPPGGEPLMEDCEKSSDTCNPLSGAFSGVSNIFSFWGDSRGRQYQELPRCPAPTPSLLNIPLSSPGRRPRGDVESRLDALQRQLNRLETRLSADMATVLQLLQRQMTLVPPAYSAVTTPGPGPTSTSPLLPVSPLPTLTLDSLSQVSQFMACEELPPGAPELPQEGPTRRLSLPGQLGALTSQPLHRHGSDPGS
Chain of Cytochrome P450 2C19 (P33261 whole entry): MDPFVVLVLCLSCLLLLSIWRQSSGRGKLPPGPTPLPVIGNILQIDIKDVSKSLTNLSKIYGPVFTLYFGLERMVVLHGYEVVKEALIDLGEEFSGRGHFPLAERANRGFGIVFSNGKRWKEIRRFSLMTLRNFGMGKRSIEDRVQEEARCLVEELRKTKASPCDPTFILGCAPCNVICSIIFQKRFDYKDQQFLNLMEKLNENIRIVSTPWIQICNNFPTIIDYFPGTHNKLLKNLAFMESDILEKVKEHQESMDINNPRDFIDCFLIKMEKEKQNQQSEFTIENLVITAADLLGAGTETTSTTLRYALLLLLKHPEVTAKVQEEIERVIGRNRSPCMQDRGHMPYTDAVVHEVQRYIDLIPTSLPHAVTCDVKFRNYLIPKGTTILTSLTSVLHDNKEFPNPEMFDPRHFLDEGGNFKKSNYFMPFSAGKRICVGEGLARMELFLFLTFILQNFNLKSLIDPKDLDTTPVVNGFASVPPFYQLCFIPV
Chain of Cytochrome P450 2C9 (P11712 whole entry, canonical isoform): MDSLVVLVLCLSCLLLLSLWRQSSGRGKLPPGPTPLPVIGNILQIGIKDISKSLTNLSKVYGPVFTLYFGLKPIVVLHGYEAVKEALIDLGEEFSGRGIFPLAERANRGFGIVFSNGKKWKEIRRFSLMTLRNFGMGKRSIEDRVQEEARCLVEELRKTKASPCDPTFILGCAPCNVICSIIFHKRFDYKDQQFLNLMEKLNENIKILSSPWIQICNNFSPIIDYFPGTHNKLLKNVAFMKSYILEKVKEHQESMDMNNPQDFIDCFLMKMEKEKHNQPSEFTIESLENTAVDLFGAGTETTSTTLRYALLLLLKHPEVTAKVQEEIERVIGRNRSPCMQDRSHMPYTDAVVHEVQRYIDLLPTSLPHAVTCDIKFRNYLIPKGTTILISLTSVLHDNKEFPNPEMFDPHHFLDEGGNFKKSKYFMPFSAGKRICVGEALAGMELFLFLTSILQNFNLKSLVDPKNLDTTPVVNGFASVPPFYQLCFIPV
Chain of Cytochrome P450 3A4 (P08684 whole entry): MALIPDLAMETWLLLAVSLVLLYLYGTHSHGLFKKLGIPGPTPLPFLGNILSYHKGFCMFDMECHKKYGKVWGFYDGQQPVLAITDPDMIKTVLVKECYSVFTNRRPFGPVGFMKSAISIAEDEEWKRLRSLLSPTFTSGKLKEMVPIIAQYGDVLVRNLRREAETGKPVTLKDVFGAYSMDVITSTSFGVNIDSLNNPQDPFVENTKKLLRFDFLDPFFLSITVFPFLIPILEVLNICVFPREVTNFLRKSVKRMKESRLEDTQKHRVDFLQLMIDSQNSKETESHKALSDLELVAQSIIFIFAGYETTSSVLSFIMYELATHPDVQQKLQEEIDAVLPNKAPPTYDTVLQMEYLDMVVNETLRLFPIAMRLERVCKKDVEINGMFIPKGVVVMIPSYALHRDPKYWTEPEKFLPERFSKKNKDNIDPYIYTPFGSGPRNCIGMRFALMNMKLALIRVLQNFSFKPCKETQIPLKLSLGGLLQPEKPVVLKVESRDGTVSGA
Chain of Cytochrome P450 2D6 (P10635 whole entry): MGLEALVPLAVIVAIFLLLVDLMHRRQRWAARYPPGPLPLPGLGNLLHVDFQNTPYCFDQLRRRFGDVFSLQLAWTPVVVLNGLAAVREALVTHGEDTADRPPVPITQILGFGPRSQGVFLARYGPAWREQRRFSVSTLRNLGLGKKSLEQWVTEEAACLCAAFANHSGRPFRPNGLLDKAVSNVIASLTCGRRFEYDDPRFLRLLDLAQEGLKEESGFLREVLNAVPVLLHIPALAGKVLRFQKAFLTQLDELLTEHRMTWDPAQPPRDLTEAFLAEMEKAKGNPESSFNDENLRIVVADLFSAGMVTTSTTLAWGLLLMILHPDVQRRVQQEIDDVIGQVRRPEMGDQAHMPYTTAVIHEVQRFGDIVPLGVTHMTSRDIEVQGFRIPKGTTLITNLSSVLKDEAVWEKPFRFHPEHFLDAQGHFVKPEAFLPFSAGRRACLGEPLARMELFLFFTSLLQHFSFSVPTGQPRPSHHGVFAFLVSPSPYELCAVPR

With `Cn1ncc(C(=O)N2CCC(Nc3cc(=O)n(C)c4ccccc34)CC2)c1Cl` the solubility at 24 h [1] was 78 µM (≈ 31.2 µg/mL), the IC50 [2] was 0.14 µM and the half-life [3] was 1.1 h. The INH [4] was over 30 µM, the Activity [5] was “inactive” and the Activity [6] was “inactive”. For the same molecule, the Activity [7] was “inactive”, the Activity [8] was “inactive” and the bioavailability [9] was 100%. For the same molecule, the hepatocyte CLint at 1 µM [10] was 8 µL/min/1e6 cells, the Activity [11] was “inactive” and the INH [12] was over 30 µM. The clearance [13] was 24.8 mL/min/kg, the IC50 [14] was 8 µM and the AUC(0-inf) [15] was 19 µM·h. The INH [16] was over 30 µM, the Activity [17] was “inactive” and the Activity [18] was “inactive”. For the same molecule, the Papp B→A [19] was 23 ×10⁻⁶ cm/s, the fraction unbound at 18 h, 20 µM [20] was 0.03 and the Activity [21] was “inactive”. The MIC [22] was 25 µM (≈ 10 µg/mL), the C0 [23] was 5.4 µM and the half-life [24] was 1.3 h. It also gave an INH [25] of over 30 µM, a Papp A→B [26] of 4 ×10⁻⁶ cm/s and an IC50 [27] of over 33 µM. The Activity [28] was “inactive”, the logD [29] was 2 and the MCC at 72 h [30] was over 100 µM. For the same molecule, the microsomal CLint at 1 µM [31] was 14 µL/min/mg, the AUC(0-inf) [32] was 3.4 µM·h and the Cmax [33] was 7 µM. For the same molecule, the INH [34] was over 30 µM, the Activity [35] was “inactive” and the Activity [36] was “inactive”. The Vd [37] was 1.2 L/kg, the Activity [38] was “inactive” and the Activity [39] was “inactive”.
